Activity calls are given as the source filed them. The calls are words filed in the database; no cut-off is given here.
Legend:
[1] = Cytotoxicity against mouse Neuro2a cells up to 100 uM; assay type: cell-based; settings: n2a
[2] = tested on: Staphylococcus aureus; test: Antibacterial activity against methicillin-resistant Staphylococcus aureus; assay type: functional, organism-based
[3] = tested on: Candida albicans; test: Antifungal activity against Candida albicans; assay type: functional, organism-based
[4] = tested on: NCI-H460; test: Cytotoxicity against human H460 cells up to 100 uM; assay type: cell-based
[5] = tested on: Biomphalaria glabrata; test: Molluscicidal activity against Biomphalaria glabrata assessed as mortality after 24 hrs; assay type: functional
How it was run: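 Test organism: the snail Biomphalaria glabrata. Pure compound was made up as a 20 mg/mL stock in EtOH, and an aliquot of this stock was diluted with distilled water to give the snail exposure solution. Snails were scored for death, and LC50 values were reported.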

Row | SMILES | Activity [1] | Activity [2] | Activity [3] | Activity [4] | LC50 [5] [µM]
1 | COC(/C=C/CO)=C/C(=O)N1C(=O)C=C[C@@H]1C [PALMYRROLINONE] | Non-toxic | inactive | inactive | Non-toxic | 6
2 | COC1=CC(=O)S[C@@H](CO)C1 [THIOPALMYRONE] | Non-toxic | inactive | inactive | Non-toxic | 8.3

Source: ChEMBL document CHEMBL1781943, “Molluscicidal metabolites from an assemblage of Palmyra Atoll cyanobacteria” (J Nat Prod, 2011)
